Source: PMC10376460 (European Journal of Endocrinology, 2023)
Several values for one entry are separate records, joined by “and”; a condition that tells them apart may be missing. Equal entries are not always repeated. Entries after “also recorded” stand apart in the source; their conditions may differ.

Key:
human AKR1C3 = target: T1, human AKR1C3 (Homo sapiens, UniProt P42330); assay: Biochemical enzyme assay: coumberol formation from coumberone; conditions: read-out: IC50, inhibition of human AKR1C3 activity; coumberone 0.3 µmol/L (Km)
T1 sequence (P42330 1-323): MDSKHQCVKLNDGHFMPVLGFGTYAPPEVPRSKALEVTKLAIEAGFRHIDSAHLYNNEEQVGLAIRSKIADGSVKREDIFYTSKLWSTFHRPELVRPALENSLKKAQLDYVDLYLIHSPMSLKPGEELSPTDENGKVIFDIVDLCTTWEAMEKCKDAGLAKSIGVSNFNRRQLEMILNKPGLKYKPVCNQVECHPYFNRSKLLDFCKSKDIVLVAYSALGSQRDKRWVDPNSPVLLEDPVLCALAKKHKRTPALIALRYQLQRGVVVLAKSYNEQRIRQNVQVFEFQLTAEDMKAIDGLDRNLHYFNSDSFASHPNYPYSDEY

postmenopausal women [1] = assay: Steroid assay; assay type: in vivo, human; conditions: 30 mg QD to 60 mg BID for 14 days
Summary of the method: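 Postmenopausal women received test compound QD or BID, or placebo, for 14 days with 5-day follow-up. A commercial validated multiplex LC-MS/MS kit quantified 17 serum steroids at 0-48 h after dosing on day −1, day 1 and day 14, plus predose samples. Fold change was the ratio to the last pre-dose value of the period. Values below LLOQ were excluded.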

premenopausal women [2] = assay: Steroid assay; assay type: in vivo, human
Summary of the method: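 Premenopausal women, pretreatment cycle versus 28-day treatment with 60 mg QD or BID. A validated multiplex LC-MS/MS kit measured 17 serum steroids at 3- to 4-day visits, E3G-triggered visits, first bleeding days and end of treatment. LH-peak-adjusted AUCs were taken from day −5 to +10 per cycle. Cycles were compared with 90% CI and Bonferroni–Holm-adjusted P values, and values below LLOQ were excluded.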

premenopausal women [3] = assay: Ovarian function assessment; assay type: in vivo, human; conditions: 60 mg QD or BID 28 d
Summary of the method: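 Open-label, intraindividual comparison in 18 premenopausal women: a pretreatment cycle, then oral test compound 60 mg QD or BID for 28 days. Assessments were transvaginal ultrasound (follicle diameter, endometrial thickness), Hoogland scoring of ovarian activity, and a bleeding pattern from daily self-rated maximum bleeding intensity. FSH and LH were sampled at 3- to 4-day visits, with extra visits on urinary E3G rises.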

[4] = tested on: healthy premenopausal and postmenopausal women; assay: Eicosanoid; assay type: in vivo, human; conditions: systemic measurements
Summary of the method: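 Plasma from postmenopausal (part A) and premenopausal (part B) women on the test compound. Eicosanoids, including prostaglandins, and polyunsaturated fatty acids were measured together by a published LC-MS/MS method. Part B sampling was at 3- to 4-day visits.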

[5] = Plasma pharmacokinetics, part A; assay type: in vivo, human
Summary of the method: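 Postmenopausal women, randomized, double-blind, placebo-controlled (7 active, 2 placebo per step). A single dose was given, then after a 14-28 day washout 3, 30 or 90 mg QD or 60 mg BID for 14 days. Plasma parent and metabolite M-7 were sampled predose to 336 h, plus periodic predose troughs. Noncompartmental parameters, accumulation and linearity indices were derived, and steady state was judged from mean Ctrough.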

[6] = Plasma pharmacokinetics, part B; assay type: in vivo, human; conditions: premenopausal women
Summary of the method: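 Premenopausal women received open-label oral test compound 60 mg QD or BID for 28 days. Plasma parent and metabolite M-7 concentrations were measured. Standard noncompartmental multiple-dose PK parameters were calculated from concentration-time data.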

postmenopausal women [7] = assay: Safety assessments; assay type: in vivo, human
Summary of the method: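 Safety covered adverse event reports, vital signs, ECGs, hematology, serum chemistry including liver function tests (transaminases, alkaline phosphatase) and urinalysis. Total serum bilirubin was followed during and after dosing against an ULN of 1.23 mg/dL. Placebo recipients were pooled, with descriptive statistics.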

AKR1C1 = conditions: concentrations up to 10 µM; cited from earlier work
AKR1C2 = conditions: concentrations up to 10 µM; cited from earlier work
AKR1C4 = conditions: concentrations up to 10 µM; cited from earlier work
[8] = tested on: organic anion transporting polypeptide (OATP) 1B1/3 transporters; conditions: in vitro; cited from earlier work
[9] = tested on: premenopausal women with endometriosis; conditions: phase 2 study; cited from earlier work
[10] = LH-peak-adjusted AUC, 60 mg once or twice daily 28 d
[11] = serum, LH-peak-adjusted (day −5 to +10), 60 mg once or twice daily 28 d
[12] = treatment vs pretreatment cycle, 60 mg once or twice daily 28 d

SMILES: CN(CCC(=O)O)C(=O)c1ccc2c(c1)CC[C@@H]1[C@@H]2CC[C@]2(C)C(c3cncc(F)c3)=CC[C@@H]12 [BAY1128688]
- IC50 (human AKR1C3): 1.4 nM
- serum concentrations of androsterone (postmenopausal women [1]): increased in a dose-dependent manner
- changes in serum E2 (17β-estradiol) concentrations (premenopausal women [2]; 60 mg QD or BID 28 d): no concomitant changes; also recorded: no systematic changes
- changes in serum progesterone concentrations (premenopausal women [2]; 60 mg QD or BID 28 d): no concomitant changes; also recorded: no systematic changes
- serum testosterone, treatment cycle vs pretreatment cycle (premenopausal women [2]; 60 mg QD or BID 28 d): slightly decrease
- 11-Deoxycorticosterone: X-fold change from baseline, mean (premenopausal women [2]; [10]): 0.88
- 11-Deoxycorticosterone: X-fold change from baseline, median (premenopausal women [2]; [10]): 0.87
- 11-Deoxycortisol: X-fold change from baseline, mean (premenopausal women [2]; [10]): 0.85
- 11-Deoxycortisol: X-fold change from baseline, median (premenopausal women [2]; [10]): 0.79
- 17alpha-Hydroxyprogesterone: X-fold change from baseline, mean (premenopausal women [2]; [10]): 0.88
- 17alpha-Hydroxyprogesterone: X-fold change from baseline, median (premenopausal women [2]; [10]): 0.87
- Aldosterone: X-fold change from baseline, mean (premenopausal women [2]; [10]): 1.05
- Aldosterone: X-fold change from baseline, median (premenopausal women [2]; [10]): 0.94
- Androstenedione: X-fold change from baseline, mean (premenopausal women [2]; [10]): 0.99
- Androstenedione: X-fold change from baseline, median (premenopausal women [2]; [10]): 0.98
- Androsterone: X-fold change from baseline, mean (premenopausal women [2]; [10]): 2.95
- Androsterone: X-fold change from baseline, median (premenopausal women [2]; [10]): 2.42
- Corticosterone: X-fold change from baseline, mean (premenopausal women [2]; [10]): 0.98
- Corticosterone: X-fold change from baseline, median (premenopausal women [2]; [10]): 0.95
- Cortisol: X-fold change from baseline, mean (premenopausal women [2]; [10]): 0.95
- Cortisol: X-fold change from baseline, median (premenopausal women [2]; [10]): 0.92
- Cortisone: X-fold change from baseline, mean (premenopausal women [2]; [10]): 0.94
- Cortisone: X-fold change from baseline, median (premenopausal women [2]; [10]): 0.92
- Dehydroepiandrosterone sulfate: X-fold change from baseline, mean (premenopausal women [2]; [10]): 1.11
- Dehydroepiandrosterone sulfate: X-fold change from baseline, median (premenopausal women [2]; [10]): 1.12
- Dehydroepiandrosterone: X-fold change from baseline, mean (premenopausal women [2]; [10]): 0.83
- Dehydroepiandrosterone: X-fold change from baseline, median (premenopausal women [2]; [10]): 0.78
- Dihydrotestosterone: X-fold change from baseline, mean (premenopausal women [2]; [10]): 1.52
- Dihydrotestosterone: X-fold change from baseline, median (premenopausal women [2]; [10]): 1.53
- Estradiol: X-fold change from baseline, mean (premenopausal women [2]; [10]): 1.06
- Estradiol: X-fold change from baseline, median (premenopausal women [2]; [10]): 1.12
- Estrone: X-fold change from baseline, mean (premenopausal women [2]; [10]): 1.05
- Estrone: X-fold change from baseline, median (premenopausal women [2]; [10]): 1.08
- Etiocholanolone: X-fold change from baseline, mean (premenopausal women [2]; [10]): 1.96
- Etiocholanolone: X-fold change from baseline, median (premenopausal women [2]; [10]): 1.70
- Progesterone: X-fold change from baseline, mean (premenopausal women [2]; [10]): 0.84
- Progesterone: X-fold change from baseline, median (premenopausal women [2]; [10]): 0.90
- Testosterone: X-fold change from baseline, mean (premenopausal women [2]; [10]): 0.86
- Testosterone: X-fold change from baseline, median (premenopausal women [2]; [10]): 0.87
- 11-Deoxycorticosterone: Treatment period AUC (premenopausal women [2]; [11]): 1.61 nmol/day
- 11-Deoxycortisol: Treatment period AUC (premenopausal women [2]; [11]): 4.84 nmol/day
- 17alpha-Hydroxyprogesterone: Treatment period AUC (premenopausal women [2]; [11]): 42.5 nmol/day
- Aldosterone: Treatment period AUC (premenopausal women [2]; [11]): 3.17 nmol/day
- Androstenedione: Treatment period AUC (premenopausal women [2]; [11]): 51.1 nmol/day
- Androsterone: Treatment period AUC (premenopausal women [2]; [11]): 20.6 nmol/day
- Corticosterone: Treatment period AUC (premenopausal women [2]; [11]): 90.6 nmol/day
- Cortisol: Treatment period AUC (premenopausal women [2]; [11]): 4102 nmol/day
- Cortisone: Treatment period AUC (premenopausal women [2]; [11]): 859 nmol/day
- Dehydroepiandrosterone sulfate: Treatment period AUC (premenopausal women [2]; [11]): 69 510 nmol/d
- Dehydroepiandrosterone: Treatment period AUC (premenopausal women [2]; [11]): 130 nmol/day
- Dihydrotestosterone: Treatment period AUC (premenopausal women [2]; [11]): 10.2 nmol/day
- Estradiol: Treatment period AUC (premenopausal women [2]; [11]): 7.29 nmol/day
- Estrone: Treatment period AUC (premenopausal women [2]; [11]): 4.02 nmol/day
- Etiocholanolone: Treatment period AUC (premenopausal women [2]; [11]): 7.01 nmol/day
- Progesterone: Treatment period AUC (premenopausal women [2]; [11]): 213 nmol/day
- Testosterone: Treatment period AUC (premenopausal women [2]; [11]): 9.45 nmol/day
- androsterone on-treatment value, maximum (premenopausal women [2]; serum, 60 mg QD or BID): 6.36 nmol/L
- 11-Deoxycorticosterone: AUC difference (mixed linear model) (premenopausal women [2]; [12]): -0.308 nmol/day
- 11-Deoxycortisol: AUC difference (mixed linear model) (premenopausal women [2]; [12]): -0.953 nmol/day
- 17alpha-Hydroxyprogesterone: AUC difference (mixed linear model) (premenopausal women [2]; [12]): -5.20 nmol/day
- Aldosterone: AUC difference (mixed linear model) (premenopausal women [2]; [12]): 0.0041 nmol/day
- Androstenedione: AUC difference (mixed linear model) (premenopausal women [2]; [12]): -0.312 nmol/day
- Androsterone: AUC difference (mixed linear model) (premenopausal women [2]; [12]): 13.5 nmol/day
- Corticosterone: AUC difference (mixed linear model) (premenopausal women [2]; [12]): -17.7 nmol/day
- Cortisol: AUC difference (mixed linear model) (premenopausal women [2]; [12]): -407 nmol/day
- Cortisone: AUC difference (mixed linear model) (premenopausal women [2]; [12]): -55.6 nmol/day
- Dehydroepiandrosterone sulfate: AUC difference (mixed linear model) (premenopausal women [2]; [12]): 9524 nmol/day
- Dehydroepiandrosterone: AUC difference (mixed linear model) (premenopausal women [2]; [12]): -23.3 nmol/day
- Dihydrotestosterone: AUC difference (mixed linear model) (premenopausal women [2]; [12]): 3.49 nmol/day
- Estradiol: AUC difference (mixed linear model) (premenopausal women [2]; [12]): 0.343 nmol/day
- Estrone: AUC difference (mixed linear model) (premenopausal women [2]; [12]): 0.139 nmol/day
- Etiocholanolone: AUC difference (mixed linear model) (premenopausal women [2]; [12]): 3.47 nmol/day
- Progesterone: AUC difference (mixed linear model) (premenopausal women [2]; [12]): -50.6 nmol/day
- Testosterone: AUC difference (mixed linear model) (premenopausal women [2]; [12]): -1.43 nmol/day
- menstrual cyclicity and ovarian function (premenopausal women [3]): not altered
- participants with Hoogland score of 6 (normal ovulation) in treatment cycle (premenopausal women [3]): 14 of 18 and 14/18
- impact on prostaglandins investigated [4]: no obvious impact
- RAAUC (accumulation ratio) ([5]; 60 mg BID, geometric mean/%CV): 2.32
- time until PK steady-state conditions were reached (mean Ctrough) ([5]; all dose groups): 4 to 8 days
- multiple-dose PK parameters compared with postmenopausal women [6]: Largely similar
- individual maximum increase in total serum bilirubin, fold ULN (postmenopausal women [7]; 60 mg BID, day 13): around 1.2 fold ULN
- individual maximum increase in total serum bilirubin, fold ULN (postmenopausal women [7]; 90 mg QD, day 6): around 2.3 fold ULN
- overall safety and tolerability (postmenopausal women [7]; 2 or 4 weeks of treatment, healthy female participants): safe and well tolerated
- increases in serum bilirubin, fold above the ULN (postmenopausal women [7]; all participants except two): below 1.50 fold
- changes in liver enzymes (transaminases; alkaline phosphatase) (postmenopausal women [7]; any of the participants, parts A and B): no concomitant changes
- inhibition of AKR1C1 (AKR1C1): no inhibition
- inhibition of AKR1C2 (AKR1C2): no inhibition
- inhibition of AKR1C4 (AKR1C4): no inhibition
- inhibition of OATP 1B1/3 transporters [8]: inhibitor
- finding that terminated development [9]: hepatotoxicity
